One series has as its system Coxsackievirus A21. As to the kind of experiment: Antiviral activity against Coxsackievirus A21 infected in human MRC5 cells assessed as inhibition of virus induced cytopathic effect after 24 hrs by MTS assay. To be noted: Enterovirus C, MRC5, 24 h. It is filed as functional, organism-based. In short, it runs like this:
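EC50 taken from a cytoprotection (CPE) assay. Protection of virus-infected host cells is read out by MTS dye reduction. The Coxsackie A assay uses MRC-5 cells with strain A7 or A21.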
In general terms: Cytopathic effects are the visible damage that an infection or toxin causes in cultured cells.

For a further series, the system named is MRC5. The series is described as follows: Cytotoxicity against human MRC5 cells by MTS assay. Format: cell-based. The procedure, abridged:
(§1)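 CC50 measured in the uninfected host cells used in each CPE assay. Compound cytotoxicity is read out by MTS dye reduction.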
(In general: Tetrazolium assays rely on reduction of a dye to a coloured formazan, in cell work by metabolically active cells.)

A further series deals with SARS-CoV. The series is described as follows: Antiviral activity against SARS coronavirus Toronto-2 infected in african green monkey Vero cells assessed as inhibition of virus induced cytopathic effect after 24 hrs by MTS assay. Format: functional, organism-based. To be noted: Severe acute respiratory syndrome-related coronavirus, Toronto-2, Vero.
In series [1] the test system is Vero. As to the kind of experiment: Cytotoxicity against african green monkey Vero E6 cells by MTS assay. It is filed as cell-based. To be noted: chlorocebus sabaeus. In short, it runs like this:
as §1

A further series concerns MDCK. As to the kind of experiment: Cytotoxicity against dog MDCK cells by MTS assay. Format: cell-based, Canis lupus familiaris. In short, it runs like this: as §1
The next series deals with Human respirovirus 3. The series is described as follows: Antiviral activity against Parainfluenza 3 C 243 infected in african green monkey Vero cells assessed as inhibition of virus induced cytopathic effect after 24 hrs by MTS assay. Format: functional, organism-based. The note with it: Human respirovirus 3, C 243, Vero.
Series [2] is described as follows: (§2) Cytotoxicity against human HuH7 cells by MTS assay. It is filed as cell-based, Huh-7. To be noted: HuH7 cells.
In series [3] the test system is Vero. As to the kind of experiment: Cytotoxicity against african green monkey Vero cells by MTS assay. To be noted: chlorocebus sabaeus. It is filed as cell-based. In short, it runs like this:
as §1

For another series, the system named is Influenza A virus. As to the kind of experiment: Antiviral activity against Influenza A virus H3N2 infected in MDCK cells assessed as inhibition of virus induced cytopathic effect after 24 hrs by MTS assay. It is filed as functional, organism-based.
Another series relates to dengue virus type 2. As to the kind of experiment: Antiviral activity against Dengue virus type 2 New Guinea C infected in african green monkey Vero E6 cells assessed as inhibition of virus induced cytopathic effect after 24 hrs by MTS assay. Format: functional, organism-based.
The next series relates to West Nile virus. As to the kind of experiment: Antiviral activity against West nile virus NY99 infected in african green monkey Vero cells assessed as inhibition of virus induced cytopathic effect after 24 hrs by MTS assay. Format: functional, organism-based. To be noted: NY-99, Vero.
The nature of series [4]: Antiviral activity against Coxsackievirus A7 infected in human MRC5 cells assessed as inhibition of virus induced cytopathic effect after 24 hrs by MTS assay. It is filed as functional, cell-based. To be noted: Enterovirus A, MRC5, 24 h. The procedure, abridged: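 Cytoprotection (CPE) assay in MRC-5 cells infected with Coxsackie A strain A7 or A21. MTS dye reduction read out both protection from virus-induced CPE and compound cytotoxicity, giving EC50 and CC50.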

The subject of series [5] is Hepatitis C virus. As to the kind of experiment: Antiviral activity against Hepatitis C virus genotype 1b infected in human HuH7 cells assessed as inhibition of virus induced cytopathic effect after 24 hrs by MTS assay. Format: functional, organism-based, Hepacivirus hominis. To be noted: Huh-7, 24 h.
The test system of series [6] is Hepatitis C virus. As to the kind of experiment: Inhibition of Hepatitis C virus genotype 1b NS5B RNA-dependent RNA polymerase using [33P]ATP after 90 mins by phosphoimaging. Also noted: species or system Hepatitis C virus subtype 1b. The note with it: 1.5 h. The procedure, abridged: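 Uses recombinant GT1b NS5B in 50 mM Tris–HCl pH 7.5 with 10 mM KCl, 1 mM DTT, 5 mM MgCl2, 0.2 unit/μL RNAsin and 0.01% BSA (final concentrations). 75 nM enzyme is pre-incubated with 4 ng/μL (50 nM) heteropolymer sshRNA template for 5 min at rt. Inhibitor is then added and incubated 5 min at RT.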

Series [7] in a line: Selectivity ratio of CC50 for human HuH7 cells to EC50 for Hepatitis C virus genotype 1b. Format: ADME, cell-based, Huh-7. To be noted: read-out: Ratio CC50/EC50. The procedure, abridged: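 Anti-HCV EC50 was measured in a subgenomic HCV replicon cell assay, and CC50 was measured in the host cells of the same assay. The selectivity index was calculated as CC50/EC50.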
Another series concerns Huh-7. Described as §2. Format: cell-based. To be noted: huh-7.
The next series concerns Yellow fever virus. As to the kind of experiment: Antiviral activity against Yellow fever virus 17D infected in human HeLa cells assessed as inhibition of virus induced cytopathic effect after 24 hrs by MTS assay. It is filed as functional, cell-based.
The next series has as its system HeLa. As to the kind of experiment: Cytotoxicity against human HeLa cells by MTS assay. It is filed as cell-based. The procedure, abridged: as §1

The values below come from ChEMBL document CHEMBL2016498, “Synthesis and antiviral activity of a series of 1'-substituted 4-aza-7,9-dideazaadenosine C-nucleosides” (Bioorg Med Chem Lett, 2012).

For orientation: EC50 means the concentration giving half of the maximal effect. A word on the CC50: it is the concentration that lowers cell viability or growth by half. Broadly, the IC50 is the point on the concentration scale where inhibition reaches its midpoint.

For `C[C@@]1(c2ccc3c(N)ncnn23)O[C@H](CO)[C@@H](O)[C@H]1O`, the EC50 in the series with Coxsackievirus A21 was over 30 µM; in the series on SARS-CoV, over 30 µM; in the series with Human respirovirus 3, 5.23 µM; with Influenza A virus, over 30 µM; in the series on dengue virus type 2 it was over 30 µM; in the series on West Nile virus, over 30 µM. Further, in [4], the EC50 is over 30 µM. The CC50 in the series on MRC5 was over 30 µM; in the series on Vero [1], over 30 µM; in the series on MDCK, over 30 µM; in series [2] it was over 45 µM; in the series on Vero [3], over 30 µM.

Turning to `C=C[C@@]1(c2ccc3c(N)ncnn23)O[C@H](CO)[C@@H](O)[C@H]1O`, the EC50 with Coxsackievirus A21 is over 30 µM; in the series with SARS-CoV it was 14 µM; with Human respirovirus 3, over 30 µM; in the series with Influenza A virus, over 30 µM; in the series on dengue virus type 2, over 30 µM; in the series with Hepatitis C virus [5], over 89 µM. For the same compound, the EC50 (in the series on West Nile virus; in [4]) was over 30 µM in each case. The CC50 is over 30 µM with MRC5; over 30 µM with Vero [1]; over 30 µM in the series with MDCK; over 89 µM in [2]; over 30 µM in the series with Vero [3].

In the case of `C#C[C@@]1(c2ccc3c(N)ncnn23)O[C@H](CO)[C@@H](O)[C@H]1O`, the EC50 is over 30 µM in the series on Coxsackievirus A21; over 30 µM in the series on SARS-CoV; over 30 µM in the series with Human respirovirus 3; over 30 µM with Influenza A virus; over 30 µM with dengue virus type 2; over 89 µM with Hepatitis C virus [5]. In addition, the EC50 (with West Nile virus; in series [4]) was over 30 µM in each case. For the same compound, the CC50 is over 30 µM with MRC5; over 30 µM in the series with Vero [1]; over 30 µM in the series with MDCK; over 89 µM in [2]; over 30 µM in the series with Vero [3].

As for `C[C@@]1(c2ccc3c(N)ncnn23)O[C@H](COP(=O)(O)OP(=O)(O)OP(=O)(O)O)[C@@H](O)[C@H]1O`, in the series with Hepatitis C virus [6], the IC50 came to 20 µM.

As for `C=C[C@@]1(c2ccc3c(N)ncnn23)O[C@H](COP(=O)(O)OP(=O)(O)OP(=O)(O)O)[C@@H](O)[C@H]1O`, the IC50 in the series on Hepatitis C virus [6] is 178 µM.

In the case of `C#C[C@@]1(c2ccc3c(N)ncnn23)O[C@H](COP(=O)(O)OP(=O)(O)OP(=O)(O)O)[C@@H](O)[C@H]1O`, the IC50 in the series on Hepatitis C virus [6] was 232 µM.

On to `CC(C)(C)C(=O)SCCOP(=O)(OCCSC(=O)C(C)(C)C)OC[C@H]1O[C@@](C#N)(c2ccc3c(N)ncnn23)[C@H](O)[C@@H]1O`, for which, in series [7], the selectivity ratio came out at 40. The same compound returned a CC50 in the series with Huh-7 of 3.2 µM. Moreover, the EC50 in the series on Hepatitis C virus [5] stood at 0.085 µM.

On to `CC(C)(C)C(=O)SCCOP(=O)(OCCSC(=O)C(C)(C)C)OC[C@H]1O[C@@](C)(c2ccc3c(N)ncnn23)[C@H](O)[C@@H]1O`, for which, in [7], the selectivity ratio is under 10. Besides, in the series on Huh-7, the CC50 was 0.73 µM. In addition, the EC50 with Hepatitis C virus [5] came to 0.078 µM.

As to `C=C[C@@]1(c2ccc3c(N)ncnn23)O[C@H](COP(=O)(OCCSC(=O)C(C)(C)C)OCCSC(=O)C(C)(C)C)[C@@H](O)[C@H]1O`, the selectivity ratio in series [7] was under 10. This compound also returned a CC50 with Huh-7 of 12 µM. In addition, in the series with Hepatitis C virus [5], the EC50 worked out at 3.43 µM.

As to `C#C[C@@]1(c2ccc3c(N)ncnn23)O[C@H](COP(=O)(OCCSC(=O)C(C)(C)C)OCCSC(=O)C(C)(C)C)[C@@H](O)[C@H]1O`, in [7], the selectivity ratio was under 10. The compound further showed a CC50 with Huh-7 of 26 µM. The EC50 in the series on Hepatitis C virus [5] was 6.01 µM.

Turning to `N#C[C@@]1(c2ccc3c(N)ncnn23)O[C@H](CO)[C@@H](O)[C@H]1O` [GS-441524], the EC50 with Coxsackievirus A21 is over 30 µM; in the series on Yellow fever virus, 11 µM; in the series on SARS-CoV, 2.24 µM; in the series on Human respirovirus 3, 1.71 µM; in the series on Influenza A virus, 27.9 µM; in the series with dengue virus type 2, 9.46 µM. The EC50 (with West Nile virus; in [4]) was over 30 µM throughout. For the same compound, the CC50 with MRC5 was over 30 µM; with Vero [1] it was over 30 µM; with MDCK, over 30 µM; in [2], over 89 µM; in the series on Vero [3] it was over 30 µM; in the series with HeLa, over 30 µM.

In turn, `N#C[C@@]1(c2ccc3c(N)ncnn23)O[C@H](COP(=O)(O)OP(=O)(O)OP(=O)(O)O)[C@@H](O)[C@H]1O` [RDV-TP] gave an IC50 in the series on Hepatitis C virus [6] of 5.6 µM.
